From ChEMBL document CHEMBL4387709, “Discovery of Quinoline Analogues as Potent Antivirals against Enterovirus D68 (EV-D68)” (J Med Chem, 2019)
Active and inactive are the calls of the source. No cut-off for these calls is given here.

Legend:
enterovirus D68 [1] = test: Antiviral activity against Enterovirus D68 US/KY/14-18953 infected in human RD cells assessed as inhibition of virus-induced cytopathic effect incubated for 5 mins under shaking condition and measured after 3 days by neutral red dye-based photometric method; assay type: functional, organism-based; conditions: Enterovirus D, US/KY/14-18953, RD
In short: (§1)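 RD cells seeded one day ahead to ~90% confluence, PBS (Mg/Ca) wash, infected at ~MOI 0.01 with EV-D68 in DMEM/2% FBS/30 mM MgCl2 at 33 °C, 5% CO2. Compounds and 1% P/S added after 1 h. Plates shaken ~5 min, held 3 days, viable cells stained with neutral red (66 µg/ml), A540 read. EC50 from dose-response fits, triplicates.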

RD [2] = test: Inhibition of 2C protein in Enterovirus D68 US/KY/14-18953 infected in human RD cells assessed as reduction of VP1 expression at 3 uM measured at 9 hrs post infection by DAPI-staining based microscopy; assay type: cell-based
In short: (§2)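 Fixed at 9 hpi (4% formaldehyde), 0.2% Triton X-100 permeabilized, blocked with 10% bovine serum. Stained with rabbit anti-VP1 plus Alexa-488 secondary, nuclei with 300 nM DAPI. Confocal microscopy.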

RD [3] = test: Inhibition of 2C protein in Enterovirus D68 US/KY/14-18953 infected in human RD cells assessed as reduction of VP1 expression at 3 uM measured at 9 hrs post infection by Western blot analysis; assay type: cell-based
In short: (§3)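 Equal protein separated and blotted to PVDF. Probed with rabbit anti-VP1 and mouse anti-GAPDH (1:3,000), HRP secondary, chemiluminescent detection. Mean of two independent experiments ± SD.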

RD [4] = test: Inhibition of 2C protein in Enterovirus D68 US/KY/14-18953 infected in human RD cells assessed as reduction of VP1 expression at 1 uM measured at 9 hrs post infection by Western blot analysis; assay type: cell-based; in short: as §3
RD [5] = test: Inhibition of 2C protein in Enterovirus D68 US/KY/14-18953 infected in human RD cells assessed as reduction of viral RNA level at 3 uM measured at 9 hrs post infection by RT-qPCR method relative to control; assay type: cell-based
In short: (§4)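 DNase-treated. 1.2 µg reverse-transcribed with oligo(dT)18. qPCR run 95 °C 10 min, then 40 cycles of 95 °C 15 s/60 °C 60 s, with melt curve. Compared with DMSO control, one-way ANOVA, mean of two experiments ± SD.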

[6] = Inhibition of sodium channel in rat dorsal root ganglia neurons assessed as reduction in veratridine-induced intracellular calcium influx at 20 to 50 uM after overnight incubation by Fura-2AM dye based fluorescence microscopy; assay type: cell-based
Influenza A virus = test: Antiviral activity against Influenza A virus (A/California/07/2009(H1N1)) at 10 uM after 2 days by plaque assay; assay type: functional, organism-based
Influenza B virus = test: Antiviral activity against Influenza B virus (B/Brisbane/60/2008) at 10 uM after 2 days by plaque assay; assay type: functional, organism-based
enterovirus D68 [7] = test: Antiviral activity against Enterovirus D68 US/MO/14-18947 infected in human RD cells assessed as inhibition of virus-induced cytopathic effect incubated for 5 mins under shaking condition and measured after 3 days by neutral red dye-based photometric method; assay type: functional, organism-based; conditions: Enterovirus D, US/MO/14-18947, RD; in short: as §1
enterovirus D68 [8] = test: Antiviral activity against Enterovirus D68 US/MO/14-18949 infected in human RD cells assessed as inhibition of virus-induced cytopathic effect incubated for 5 mins under shaking condition and measured after 3 days by neutral red dye-based photometric method; assay type: functional, organism-based; conditions: Enterovirus D, US/MO/14-18949, RD; in short: as §1
enterovirus D68 [9] = test: Antiviral activity against Enterovirus D68 […] infected in human RD cells assessed as inhibition of virus-induced cytopathic effect incubated for 5 mins under shaking condition and measured after 3 days by neutral red dye-based photometric method; assay type: functional, organism-based; conditions: Enterovirus D; in short: as §1
A549 = test: Cytotoxicity against human A549 cells after 3 days by neutral red dye-based photometric method; assay type: cell-based; conditions: a549, 72 h
In short: (§5)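 Uninfected cells run as in the CPE assay (33 °C, 3 days, same media) with compound. Viability by neutral red staining and 540 nm absorbance. CC50 from dose-response curves, triplicate experiments.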

HeLa = test: Cytotoxicity against human HeLa cells after 3 days by neutral red dye-based photometric method; assay type: cell-based; conditions: 72 h; in short: as §5
enterovirus D68 [10] = test: Antiviral activity against Enterovirus D68 US/KY/14-18953 infected in human A172 cells assessed as inhibition of virus-induced cytopathic effect incubated for 5 mins under shaking condition and measured after 3 days by neutral red dye-based photometric method; assay type: functional, organism-based; conditions: Enterovirus D, US/KY/14-18953, A 172
In short: (§6)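 A172 cells (DMEM, 10% FBS) grown ~90% confluent, infected with EV-D68 at ~MOI 0.3 in DMEM/2% FBS/30 mM MgCl2 and kept at 33 °C. P/S and compounds added 1 h later. Brief orbital shaking, then 3-day incubation. Neutral red staining with 540 nm absorbance. EC50 from best-fit dose-response curves in triplicate.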

A 172 = test: Cytotoxicity against human A172 cells after 3 days by neutral red dye-based photometric method; assay type: cell-based; conditions: a 172, 72 h; in short: as §5
enterovirus D68 [11] = test: Antiviral activity against Enterovirus D68 US/KY/14-18953 infected in human SH-SY5Y cells assessed as inhibition of virus-induced cytopathic effect incubated for 5 mins under shaking condition and measured after 3 days by neutral red dye-based photometric method; assay type: functional, organism-based; conditions: Enterovirus D, US/KY/14-18953, SH-SY5Y
In short: (§7)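 Virus at ~MOI 1 applied to SH-SY5Y cells (50% DMEM/50% F-12, 10% FBS) at ~90% confluence in DMEM/2% FBS/30 mM MgCl2 at 33 °C. Compounds added after 1 h with 1% P/S, shaken ~5 min, incubated 3 days. Viability read by neutral red uptake (A540). EC50 fitted from dose-response, triplicate.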

SH-SY5Y = test: Cytotoxicity against human SH-SY5Y cells after 3 days by neutral red dye-based photometric method; assay type: cell-based; conditions: 72 h; in short: as §5
enterovirus D68 [12] = test: Antiviral activity against Enterovirus D68 US/MO/14-18947 infected in human A172 cells assessed as inhibition of virus-induced cytopathic effect incubated for 5 mins under shaking condition and measured after 3 days by neutral red dye-based photometric method; assay type: functional, organism-based; conditions: Enterovirus D, US/MO/14-18947, A 172; in short: as §6
enterovirus D68 [13] = test: Antiviral activity against Enterovirus D68 US/MO/14-18947 infected in human SH-SY5Y cells assessed as inhibition of virus-induced cytopathic effect incubated for 5 mins under shaking condition and measured after 3 days by neutral red dye-based photometric method; assay type: functional, organism-based; conditions: Enterovirus D, US/MO/14-18947, SH-SY5Y; in short: as §7
RD [14] = test: Inhibition of 2C protein in Enterovirus D68 US/KY/14-18953 infected in human RD cells assessed as reduction of VP1 expression at 1 uM measured at 9 hrs post infection by DAPI-staining based microscopy; assay type: cell-based; in short: as §2
RD [15] = test: Inhibition of 2C protein in Enterovirus D68 US/KY/14-18953 infected in human RD cells assessed as reduction of viral RNA synthesis at 1 uM measured at 9 hrs post infection by reagent-based RT-qPCR method relative to control; assay type: cell-based; in short: as §4
[16] = Inhibition of sodium channel in rat dorsal root ganglia neurons assessed as reduction in veratridine-induced intracellular calcium influx at 2 to 50 uM after overnight incubation by Fura-2AM dye based fluorescence microscopy; assay type: cell-based
enterovirus D68 [17] = test: Antiviral activity against Enterovirus D68 US/IL/14-18956 infected in human RD cells assessed as inhibition of virus-induced cytopathic effect incubated for 5 mins under shaking condition and measured after 3 days by neutral red dye-based photometric method; assay type: functional, organism-based; conditions: Enterovirus D, US/IL/14-18956, RD; in short: as §1
[18] = Cytotoxicity against human RD cells after 3 days by neutral red dye-based photometric method; assay type: cell-based; conditions: RD cells
[19] = Selectivity index, ratio of CC50 for human RD cells to EC50 for Enterovirus D68 US/KY/14-18953 infected in human RD cells; assay type: toxicity, cell-based; conditions: read-out: Ratio CC50/EC50

SMILES	EC50 (enterovirus D68 [1]) [nM]	inhibition (RD [4])	Activity (Influenza A virus)	Activity (Influenza B virus)	EC50 (enterovirus D68 [7]) [nM]	EC50 (enterovirus D68 [8]) [nM]	EC50 (enterovirus D68 [9]) [nM]	CC50 (A549) [nM]	CC50 (HeLa) [nM]	EC50 (enterovirus D68 [10]) [nM]	CC50 (A 172) [nM]	EC50 (enterovirus D68 [11]) [nM]	CC50 (SH-SY5Y) [nM]	EC50 (enterovirus D68 [12]) [nM]	EC50 (enterovirus D68 [13]) [nM]	inhibition (RD [14])	inhibition (RD [15]) [%]	EC50 (enterovirus D68 [17]) [nM]	also measured
CCCCOc1cc(C(=O)NCCN(CC)CC)c2ccccc2n1 [DIBUCAINE]	5300	inactive	inactive	inactive	3500	2900	2000	37500	36000	3700	> 30000	1700	> 30000	1900	1900				inhibition (RD [2]): Active; inhibition (RD [3]): Active; inhibition (RD [5]): 80%; inhibition (INH) [6]: Active
CN(C)CCNC(=O)c1cc(-c2ccccc2)nc2ccccc12	400	Active	inactive	inactive	300	600	600	121000	68700	400	88400	400	> 300000	300	200	Active	> 99	200	inhibition (INH) [16]: Not Active
N=C(N)N [GUANIDINE]	219000																		CC50 at 72 h [18]: > 300000 nM; selectivity ratio [19]: > 1.4
CN(C)CCNC(=O)c1cc(-c2cccs2)nc2ccccc12	40	Active	inactive	inactive	60	50	50	98800	51200	20	73800	100	136000	100	10	Active	> 99	60	
